Source: PubChem (several laboratories)
An excerpt weighted towards active compounds, which were near 11% of everything screened.
RORa activator = RORA (human) activation. CHO-K1 Gal4-RORA LBD luciferase reporter, luminescence; percent increase over mock-subtracted basal signal. 1.5% of 65,000 active. activation, % at 10 µM. AID 560. P35398;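 active = activation above the mean of all tested compounds plus 3 SD, cut at about 49% in these data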;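 also: 0% = DMSO-treated RORA cells and 100% = added signal equal to DMSO minus mock-transfected cells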
Htt clearance = compounds clearing mutant huntingtin protein; inhibition, % at 1.5 µM; 0.42% of 47,000 active; HeLa Exon1htt(103Q)mCFP, aggregate imaging; zero = plate's median compound well;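 active = inhibition of aggregate fluorescence above about 70%, also judged a hit by eye on the cell image, limit read from the data, passing the limit was not always enough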;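 also: cells exposed to compound for three days before fixation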
SF-1 act = activates the human nuclear receptor SF-1. 1.9% of 65,000 active. CHO-K1 Gal4-SF-1 LBD luciferase reporter; % increase over DMSO SF-1-specific signal. activation, % at 10 µM. Q13285. AID 522;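 active = activation above the mean activation of all tested compounds plus 3 SD, cut at about 50% in these data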
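Material: Transient Gal4-SF-1 LBD reporter, CHO-K1 | Input: 4,000 cells/well | Dosing: One dose, 10 µM compound, 1% DMSO | Incubation: 20 h compound treatment, 37 °C | Detection: SteadyLite luciferase luminescence | Evaluation: Percent activation relative to DMSO median and mock-transfected background | Benchmarks: DMSO-treated SF-1-transfected cells as negative, DMSO-treated mock-transfected cells lacking SF-1 as background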
M1 agonist = agonists of M1 muscarinic receptor; CHO-M1 cells, Fluo-4 calcium fluorescence, agonist mode; hits give high values; B-score at 10 µM; 3% of 64,000 active;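 active = fluorescence rise, raw or as B-score row- and column-corrected plate score, outside the 99.7% band of its plate's samples, either direction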
D1 mod = allosterically modulates the human D1 dopamine receptor; P21728; HEK293 D1, CRE-luciferase, dopamine EC30 potentiation; actives deviate in either direction; B-score at 10 µM; 5.9% of 58,000 active; AID 641;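 active = luminescence count or its row- and column-corrected plate score outside the 99.7% band of the plate's sample wells, on either side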
M1 antagonist = antagonists of rat M1 muscarinic receptor. P08482. CHO-M1 cells, Fluo-4 calcium, ACh EC80 antagonist mode; hits give low values. B-score at 10 µM. 3.4% of 64,000 active. AID 628;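 active = calcium fluorescence response, raw or row-and-column corrected B-score, differing from the plate sample mean either way at a set confidence level, mostly lower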
Target sequence (P08482 whole entry, looked up): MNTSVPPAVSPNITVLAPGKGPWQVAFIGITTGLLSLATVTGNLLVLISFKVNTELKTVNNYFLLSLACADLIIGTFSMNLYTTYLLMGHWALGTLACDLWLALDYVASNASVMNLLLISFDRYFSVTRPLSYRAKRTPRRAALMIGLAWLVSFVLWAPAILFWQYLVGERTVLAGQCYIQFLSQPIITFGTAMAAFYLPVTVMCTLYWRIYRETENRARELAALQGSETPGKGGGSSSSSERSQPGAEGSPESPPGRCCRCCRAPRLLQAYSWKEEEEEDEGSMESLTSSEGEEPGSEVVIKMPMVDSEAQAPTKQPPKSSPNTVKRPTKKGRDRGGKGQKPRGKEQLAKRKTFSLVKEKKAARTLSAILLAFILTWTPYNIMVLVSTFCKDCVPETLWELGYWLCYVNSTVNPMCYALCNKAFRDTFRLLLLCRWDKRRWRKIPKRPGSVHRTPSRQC
Numbers without * were called inactive; x = not tested or not shown.

SMILES	RORa activator	Htt clearance	SF-1 act	M1 agonist	D1 mod	M1 antagonist
CC(C)Cc1nc(N2CCN(C(=O)c3ccccc3)CC2)c(C#N)c2c1CCC2	x	-9	x	x	x	x
C=CCOC(=O)C1=C(C)NC(SCC(=O)Nc2nccs2)=C(C#N)C1c1cccs1 (configuration not stated)	x	-14	x	x	x	x
Cc1ccc(C)c(NC(=S)c2ccccn2)c1	x	-26	x	x	x	x
Cc1ccc2[nH]c(C)c(CN(C)C3CCN(C)CC3)c(=O)c2c1	12	x	-11	-0.36	-0.32	0.27
O=C(NCc1ccco1)Nc1ccc(Br)cc1Cl	57*	63	60*	x	-0.75	x
C=CCN(CC=C)c1nc2ccccc2nc1C(C#N)C(=O)OC(C)C (configuration not stated)	-26	x	-19	0.21	x	-0.91
COCCNc1ncnc2c1cnn2-c1ccc(Cl)cc1	54*	x	68*	0.89	x	-1.1
CC(C)CC(NS(=O)(=O)c1ccc2c(c1)oc(=O)n2C)C(=O)NCc1cccnc1 (configuration not stated)	-5	10	-2	0.44	-0.29	0.71
O=C(Cn1cnnn1)Nc1ccccc1Cc1ccccc1	-7	-11	-8	-1.4	-0.68	-0.55
CC(C)CNC(=O)c1cccc(NC(=O)c2ccc(NC(=O)c3ccco3)cc2)c1	5	18	18	0.6	-0.42	1.4*
Nc1ccc(C(=O)Nc2nc3ccccc3s2)cc1	x	x	x	0.18	-6.6*	-0.37
Cc1cc(C(=O)NCCC2=CCCCC2)c(C)o1	19	-2	46	0.97	-6.6*	-0.19
CC(=O)c1c(C)[nH]c(C(=O)Nc2ccc(C)cn2)c1C	-73	24	-51	-0.026	0.0074	2
Cn1c(CCNC(=O)c2ccco2)nc2cc(NC(=O)c3ccco3)ccc21	34	x	28	0.079	0.055	0.19
COc1cc2nc(SCC(=O)NCc3ccco3)n(Cc3ccc(Cl)cc3)c(=O)c2cc1OC	2	2	-6	0.91	-3.8*	-0.12
CCOc1ccc(/C=C\C(C)=N\O)cc1	72*	2	6	0.017	-0.53	1.4
CCC(C(=O)Nc1cnccn1)c1ccccc1 (configuration not stated)	4	-39	4	0.27	x	0
COc1cccc(OCc2nnc(SCC(=O)OCc3ccccc3)o2)c1	49*	62	7	0.078	0.39	0.65
Cc1noc(C)c1C(=O)OCC(=O)c1cc(C)n(Cc2ccccc2Cl)c1C	49*	x	29	0.0051	0.35	2.1
CCN(CC)S(=O)(=O)c1ccc(NC(=O)COc2c(OC)cccc2OC)cc1	-3	x	-8	-0.052	2.1	-0.4
COc1cc(-c2nc(S(=O)(=O)c3ccc(Cl)cc3)c(N3CCOCC3)o2)cc(OC)c1OC	-14	x	-17	-0.49	3	-0.5
Clc1ccc(Cc2noc(Cc3ccccc3)n2)cc1Cl	3	-67	10	-0.27	-0.032	1.8*
Cc1cc(-c2[nH]nc3c2C(c2ccc(Cl)cc2)C(C#N)=C(N)O3)c(C)s1 (configuration not stated)	x	10	x	x	x	x
O=c1cc(CSc2ccc(S(=O)(=O)N3CCCCC3)cn2)nc2sccn12	-8	-11	-8	0.74	-4.5*	0.89
CC(C)c1ccccc1OCCCCCNCCO	-13	16	2	0.034	x	-0.9
SMILES	RORa activator	Htt clearance	SF-1 act	M1 agonist	D1 mod	M1 antagonist
CC/C(=C\C(=O)c1cccnc1)Nc1ccc(C)c(C)c1	10	x	5	-0.16	0.039	-0.64
O=C(c1cc2ccccc2o1)c1nc2c(n1O)CCCCC2	56*	-5	44	-0.25	-0.84	0.43
N#CCc1ccc(NC(=O)Nc2cccc(Cl)c2)cc1	7	-22	79*	-0.76	x	-1.4
CC(=O)N1CCC(N(C(=O)Nc2ccc(C)c(C)c2)C2CCCC2)CC1	-11	-40	6	1.5	0.5	3*
Cc1csc(SCCN2C(=O)c3ccccc3C2=O)n1	73*	-75	65*	-0.17	-0.44	0.077
Cc1cc(=O)cc(C)n1-c1ccc2c(c1)nc(C)n2-c1ccccc1	-4	x	9	0.49	-0.031	2.2*
O=C1CC(c2ccccc2)CC(O)=C1C=NCCN1CCN(C(=O)Nc2ccccc2)CC1 (configuration not stated)	-16	20	6	-0.57	-0.11	-0.54
COc1cccc(CNc2ccc3c(c2)ncn3C(C)C)c1OC	27	-10	55*	-2.4	4.4	-0.0093
CCN(CCNC(=O)CS(=O)(=O)Cc1nc(-c2cccc(OC)c2)oc1C)c1ccccc1	15	30	8	-0.32	-0.31	-0.035
Cn1c(C(=O)NCc2ccccn2)cc2c(=O)n3ccccc3nc21	53*	x	61*	-0.00042	0.043	0.06
CCOC(=O)c1[nH]c2ccc(Br)cc2c1NC(=O)CCN1CCN(C(=O)OCC)CC1	-7	x	2	2.6	-0.022	-0.5
CCCOC(=S)NC(=O)c1sc2ccccc2c1Cl	x	-27	x	x	x	x
Cc1cccn2c(=O)c3cc(C#N)c(=NC(=O)c4ccccc4)n(Cc4ccco4)c3nc12	12	x	-2	19*	x	-0.72
O=C(Nc1nnc(-c2ccco2)s1)c1ccccc1	37	x	12	-0.019	-4.5*	-0.35
Cc1cc(C)n2nc(SCC3COc4ccccc4O3)nc2n1 (configuration not stated)	29	x	55*	-0.027	-0.0022	0.69
Nc1n[nH]c(-c2ccccc2)c1-c1ccccc1	-12	47	-9	-0.18	1.2	0.0083
Cc1ccc(Cn2nnc3c(=O)[nH]c(C4CCCN(C(=O)Nc5ccc(F)cc5)C4)nc32)cc1 (configuration not stated)	-9	x	7	-0.068	2.1	0.002
CCSc1nnc(NC(=O)c2cc3c(s2)CCCC3)s1	46	x	52*	-1.2	-1.5	0.038
O=C(CCc1ccc(S(=O)(=O)N2CCOCC2)cc1)OCc1nc2ccccc2s1	10	24	59*	0.64	2.6	-0.43
CCN(c1ccccc1)c1ncnc2c1cnn2-c1ccccc1	59*	x	59*	0.45	-0.26	-0.038
O=C(Cc1ccc(F)cc1)Nc1c2c(nn1-c1cccc(Cl)c1)CS(=O)C2 (configuration not stated)	-5	25	-18	-0.016	-0.22	0.39
O=C(COc1ccccc1)NC(Cc1c[nH]c2ccccc12)C(=O)O (configuration not stated)	-3	71*	2	0.35	0.26	0.06
CCOc1ccc(OCC)c(NC(=O)C2CCCN(c3nc(C)cc(C)n3)C2)c1 (configuration not stated)	2	x	1	1.2	1.4	-0.6
Nn1c(SCc2ccccc2)nnc1-c1ccco1	7	x	-22	-0.42	-0.47	1.1
Cc1ncsc1C(=O)Nc1nc2c(s1)CCCC2	57*	-10	66*	0.76	-1.5	-0.038
Cc1ccc(Nc2nc(C3CC3)cs2)cc1	-6	x	5	0.37	-4.9*	0.11
CCCn1cnc2cc(NCc3ccccn3)ccc21	16	x	44	-0.73	-0.85	-1.5
CCSc1nc2ccccc2n1CC(N)=O	2	8	12	0.13	0.32	0.17
COc1ccc2c(c1OC)C(=O)N1c3ccccc3COC21 (configuration not stated)	82*	34	51*	0.099	x	0.21
